Data: ChEMBL document CHEMBL4321802, “Antioxidant-Conjugated 1,2,4-Triazolo[4,3-a]pyrazin-3-one Derivatives: Highly Potent and Selective Human A2A Adenosine Receptor Antagonists Possessing Protective Efficacy in Neuropathic Pain” (J Med Chem, 2019)
Activity calls are given as the source filed them.

Experiments:
[1] = target: T1, Adenosine receptor A1 (Homo sapiens, UniProt P30542); test: Displacement of [3H]CCPA from human adenosine A1 receptor expressed in CHO cell membranes by radioligand competition assay
T1 sequence (P30542 whole entry): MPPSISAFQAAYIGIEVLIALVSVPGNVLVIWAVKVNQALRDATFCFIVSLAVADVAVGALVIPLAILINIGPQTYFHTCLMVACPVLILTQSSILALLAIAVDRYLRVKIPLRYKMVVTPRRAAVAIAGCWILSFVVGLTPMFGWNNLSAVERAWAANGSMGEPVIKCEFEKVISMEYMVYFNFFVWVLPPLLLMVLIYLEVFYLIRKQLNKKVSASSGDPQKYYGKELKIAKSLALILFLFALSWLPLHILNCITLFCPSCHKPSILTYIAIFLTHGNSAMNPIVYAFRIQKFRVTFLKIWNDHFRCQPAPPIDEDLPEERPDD
Summary of the method: (§1)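 Membranes from stably transfected CHO cells were made by 1000 g, then 100 000g spins. hA1 used 1.0 nM [³H]CCPA in 50 mM Tris/HCl pH 7.4. hA3 used 1.0 nM [³H]HEMADO in 50 mM Tris/HCl, 10 mM MgCl2, 1 mM EDTA, pH 8.25. Ki from competition curves, each concentration tested three to five times in triplicate, mean ± S.E.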

[2] = target: T2, Adenosine receptor A2a (Homo sapiens, UniProt P29274); test: Displacement of [3H]NECA from human adenosine A2A receptor expressed in CHO cell membranes by radioligand competition assay
[3] = target: T3, Adenosine receptor A3 (Homo sapiens, UniProt P0DMS8); test: Displacement of [3H]HEMADO from human adenosine A3 receptor expressed in CHO cell membranes by radioligand competition assay; summary of the method: as §1
T3 sequence (P0DMS8 whole entry): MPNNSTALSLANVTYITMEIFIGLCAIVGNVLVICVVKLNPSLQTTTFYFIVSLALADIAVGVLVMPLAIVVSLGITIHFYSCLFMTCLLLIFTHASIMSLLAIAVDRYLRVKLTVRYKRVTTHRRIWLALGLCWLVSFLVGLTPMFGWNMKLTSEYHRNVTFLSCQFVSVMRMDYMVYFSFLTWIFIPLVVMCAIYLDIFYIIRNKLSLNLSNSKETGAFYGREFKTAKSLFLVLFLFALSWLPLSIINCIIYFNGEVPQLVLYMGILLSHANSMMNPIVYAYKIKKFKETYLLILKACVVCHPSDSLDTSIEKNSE

[4] = target: T4, Adenosine receptor A2b (Homo sapiens, UniProt P29275); test: Antagonist activity at human adenosine A2B receptor expressed in CHO cells assessed as inhibition of NECA-stimulated adenylyl cyclase activity by Glo-sensor cAMP assay; format: functional, cell-based
T4 sequence (P29275 whole entry): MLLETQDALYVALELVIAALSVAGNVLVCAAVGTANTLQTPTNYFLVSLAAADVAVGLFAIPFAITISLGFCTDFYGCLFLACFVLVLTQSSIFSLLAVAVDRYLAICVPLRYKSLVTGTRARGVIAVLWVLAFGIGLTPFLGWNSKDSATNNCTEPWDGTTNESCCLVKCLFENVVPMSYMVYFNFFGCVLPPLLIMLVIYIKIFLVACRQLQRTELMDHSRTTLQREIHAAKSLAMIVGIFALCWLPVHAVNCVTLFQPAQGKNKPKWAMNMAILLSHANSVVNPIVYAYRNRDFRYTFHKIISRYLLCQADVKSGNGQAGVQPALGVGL
Summary of the method: (§2)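 CHO cells stably expressing hA2A or hA2B AR and transiently the GloSensor cAMP biosensor. Cells were equilibrated 2 h at rt in CO2-independent medium with 3% v/v GloSensor reagent and 10% FBS. Compounds at graded concentrations were tested against NECA-induced cAMP rise; luminescence as % of maximal RLU. IC50 from nonlinear regression. Three to five runs in triplicate, mean ± S.E.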

[5] = target: T2, Adenosine receptor A2a; test: Antagonist activity at human adenosine A2A receptor expressed in CHO cells assessed as inhibition of NECA-stimulated adenylyl cyclase activity by Glo-sensor cAMP assay; format: functional, cell-based; summary of the method: as §2
[6] = system: Microglia; test: Neuroprotective activity against 10 uM Oxaliplatin-induced neurotoxicity in Sprague-Dawley rat microglia assessed as cell viability at 10 uM incubated fro 24 hrs by MTT assay (reference value: 33.2 +/- 1.3%); format: functional
[7] = system: Microglia; test: Neuroprotective activity against 30 uM Oxaliplatin-induced neurotoxicity in Sprague-Dawley rat microglia assessed as cell viability at 10 uM incubated fro 24 hrs by MTT assay (reference value: 19.1 +/- 0.8%); format: functional
[8] = system: Microglia; test: Antioxidant activity in Sprague-Dawley rat microglia assessed as suppression of oxaliplatin-dependent increase in superoxide dismutase-inhibitable superoxide anion generation at 10 uM incubated for 4 hrs in presence of oxaliplatin by spectrophotometry based cytochrome c assay; format: functional, cell-based
Summary of the method: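 Primary neonatal (P1–P3) Sprague–Dawley rat cortical microglia (95–98% Iba1-positive), grown to confluence at 5×10⁵/well. Cells incubated 4 h at 37 °C in serum-free DMEM with cytochrome c (1 mg/ml), ± 100 µM oxaliplatin, ± compounds at 10 µM. Absorbance at 550 nm, minus the value with bovine SOD (300 mU/ml). O2•− calculated with ε 2.1×10⁴ M⁻¹ cm⁻¹, as µM/mg protein/4 h. Three experiments, mean ± SEM.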

[9] = system: Microglia; test: Antioxidant activity in Sprague-Dawley rat microglia assessed as suppression of oxaliplatin-induced reduction in catalase activity at 10 uM incubated for 24 hrs in presence of oxaliplatin by Amplex red dye based assay; format: functional, cell-based
Summary of the method: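 Primary rat microglia (5·10⁵ cells/well) exposed 24 h to oxaliplatin 10 µM ± compounds at 10 µM. Cells washed, scraped in PBS, freeze-thawed and spun 13,000×g for 10 min at 4 °C. Catalase read in the supernatant with an Amplex Red kit, normalised to BCA protein; untreated control set to 100%. Three experiments, mean ± SEM.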

[10] = system: Mus musculus; test: Analgesic activity in CD1 albino mouse model of oxaliplatin-induced neuropathy hypersensitivity assessed as increase pain threshold at 10 to 30 mg/kg, po dosed from day 14 post oxaliplatin challenge and measured after 15 to 45 mins post dose by cold plate test; format: functional, organism-based
Summary of the method: (§3)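 Male CD-1 mice (22–25 g) given oxaliplatin 2.4 mg kg⁻¹ i.p. in 5% glucose on days 1-2, 5-9 and 12-14; controls got vehicle. On day 14, compounds suspended in 1% carboxymethylcellulose were given once p.o. Cold plate held at 4 °C ± 1 °C; latency to first hind-paw licking/lifting recorded, 60 s cut-off. Mean ± SEM, two experimental sets; one-way ANOVA with Bonferroni.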

[11] = target: Adenosine receptor A2a (Rattus norvegicus, UniProt P30543); test: Displacement of [3H]NECA from rat adenosine A2A receptor expressed in CHO cell membranes by radioligand competition assay
[12] = Half life in 50 mM Tris buffer; format: physicochemical
Summary of the method: (§4)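 Compounds incubated at 37 °C in 50 mM Tris buffer pH 7.4 or in pooled healthy-volunteer human plasma (stored -80 °C). Concentration followed over time by LC-MS/MS; t1/2 taken from the decay rate of ln(concentration) versus time. Half-lives above 240 min cannot be resolved and are given as ≥240. Ketoprofen ethyl ester served as plasma-activity reference.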

[13] = Half life in human plasma; format: ADME, cell-free; summary of the method: as §4
[14] = system: Mus musculus; test: Analgesic activity in CD1 albino mouse model of oxaliplatin-induced neuropathy hypersensitivity assessed as increase pain threshold at 0.03 mg/kg, po dosed from day 14 post oxaliplatin challenge and measured after 30 to 60 mins post dose by cold plate test; format: functional, organism-based; summary of the method: as §3
[15] = system: Mus musculus; test: Analgesic activity in CD1 albino mouse model of oxaliplatin-induced neuropathy hypersensitivity assessed as increase pain threshold at 1 to 10 mg/kg, po dosed from day 14 post oxaliplatin challenge and measured after 30 to 60 mins post dose by cold plate test; format: functional, organism-based; summary of the method: as §3
[16] = system: Mus musculus; test: Analgesic activity in CD1 albino mouse model of oxaliplatin-induced neuropathy hypersensitivity assessed as increase pain threshold at 4 mg/kg, po dosed from day 14 post oxaliplatin challenge and measured up to 90 mins post dose by cold plate test; format: functional, organism-based; summary of the method: as §3
[17] = system: Mus musculus; test: Analgesic activity in CD1 albino mouse model of oxaliplatin-induced neuropathy hypersensitivity assessed as increase pain threshold at 40 mg/kg, po dosed from day 14 post oxaliplatin challenge and measured up to 90 mins post dose by cold plate test; format: functional, organism-based; summary of the method: as §3

T2 sequence (P29274 whole entry): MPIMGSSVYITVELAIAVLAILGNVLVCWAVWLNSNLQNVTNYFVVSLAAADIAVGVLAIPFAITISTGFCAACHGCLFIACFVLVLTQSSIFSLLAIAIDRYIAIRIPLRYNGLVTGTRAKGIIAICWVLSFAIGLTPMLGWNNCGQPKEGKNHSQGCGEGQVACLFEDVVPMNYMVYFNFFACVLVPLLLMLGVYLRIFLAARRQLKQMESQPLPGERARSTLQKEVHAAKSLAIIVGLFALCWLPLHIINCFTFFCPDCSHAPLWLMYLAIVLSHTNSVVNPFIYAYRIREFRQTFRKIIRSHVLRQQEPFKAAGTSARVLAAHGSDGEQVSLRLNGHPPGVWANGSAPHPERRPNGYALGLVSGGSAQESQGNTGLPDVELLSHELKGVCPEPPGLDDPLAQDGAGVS
Sequence of Adenosine receptor A2a (Rattus norvegicus, UniProt P30543) (P30543 whole entry): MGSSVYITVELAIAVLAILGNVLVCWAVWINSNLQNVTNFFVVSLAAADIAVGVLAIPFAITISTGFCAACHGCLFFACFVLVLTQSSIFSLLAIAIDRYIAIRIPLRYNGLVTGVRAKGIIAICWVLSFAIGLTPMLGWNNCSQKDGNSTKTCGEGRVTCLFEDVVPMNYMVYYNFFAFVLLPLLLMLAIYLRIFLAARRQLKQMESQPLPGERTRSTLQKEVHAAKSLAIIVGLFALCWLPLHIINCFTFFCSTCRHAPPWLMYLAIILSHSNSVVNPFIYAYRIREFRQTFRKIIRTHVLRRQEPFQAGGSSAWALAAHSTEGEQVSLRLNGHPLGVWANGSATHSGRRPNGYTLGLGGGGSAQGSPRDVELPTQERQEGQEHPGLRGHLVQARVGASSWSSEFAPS

Compound | Ki [1] | Ki [2] | Ki [3] | IC50 [4] | other results
CC(C)(C)c1cc(C(=O)NCCOc2ccc(-c3cn4c(=O)n(-c5ccccc5)nc4c(N)n3)cc2)cc(C(C)(C)C)c1O | 13700 nM | 14800 nM | > 30000 nM | > 30000 nM | –
CC(C)(C)c1cc(C(=O)NCCC(=O)Nc2ccc(-c3cn4c(=O)n(-c5ccccc5)nc4c(N)n3)cc2)cc(C(C)(C)C)c1O | > 30000 nM | 54.5 nM | > 30000 nM | > 30000 nM | IC50 [5]: 263 nM; Activity [6]: 43.5%; Activity [7]: 30.6%; Activity [8]: Active; Activity [9]: Active; Activity [10]: Active; Ki [11]: 86 nM; half-life [12]: ≥ 4 h; half-life [13]: ≥ 4 h
Nc1nc(-c2ccc(OCCNC(=O)CCCCC3CCSS3)cc2)cn2c(=O)n(-c3ccccc3)nc12 (stereo unspecified) | 379 nM | 2.4 nM | 4100 nM | > 30000 nM | IC50 [5]: 116 nM; Activity [6]: 54.5%; Activity [7]: 34.2%; Activity [8]: Active; Activity [9]: Active; Activity [14]: Active; Activity [15]: Dose-dependent effect; Ki [11]: 9 nM; half-life [12]: ≥ 4 h; half-life [13]: ≥ 4 h
Cc1cc(-c2cn3c(=O)n(-c4ccccc4)nc3c(N)n2)cc(C)c1O | 21.3 nM | 2.5 nM | 100 nM | > 30000 nM | –
C=CC(=O)Nc1ccc(-c2cn3c(=O)n(-c4ccccc4)nc3c(N)n2)cc1 | 263 nM | 1.8 nM | > 30000 nM | > 30000 nM | –
COc1ccc(-c2cn3c(=O)n(-c4ccccc4)nc3c(N)n2)c(OC)c1 | 28 nM | 2.4 nM | 118 nM | > 30000 nM | –
Nc1nc(-c2ccc(NC(=O)CCCCC3CCSS3)cc2)cn2c(=O)n(-c3ccccc3)nc12 (stereo unspecified) | 8.4 nM | 5 nM | > 30000 nM | > 30000 nM | –
COc1c(C)cc(-c2cn3c(=O)n(-c4ccccc4)nc3c(N)n2)cc1C | 4.5 nM | 0.17 nM | 8.6 nM | > 30000 nM | –
Nc1nc(-c2ccc3c(c2)OCO3)cn2c(=O)n(-c3ccccc3)nc12 | 13 nM | 7.4 nM | 38 nM | > 30000 nM | –
O=C(O)CCCCC1CCSS1 (stereo unspecified) | – | – | – | – | Activity [16]: inactive; Activity [17]: inactive
Nc1ccc(-c2cn3c(=O)n(-c4ccccc4)nc3c(N)n2)cc1 | 33.5 nM | 22.9 nM | 254 nM | > 30000 nM | –
N#CCOc1ccc(-c2cn3c(=O)n(-c4ccccc4)nc3c(N)n2)cc1 | > 30000 nM | 8.2 nM | > 30000 nM | > 30000 nM | IC50 [5]: 157 nM; Activity [6]: 48.7%; Activity [7]: 23%; Activity [10]: Active; Ki [11]: 39 nM; half-life [12]: ≥ 4 h; half-life [13]: ≥ 4 h
COc1ccc(-c2cn3c(=O)n(-c4ccccc4)nc3c(N)n2)cc1OC | 59 nM | 5.7 nM | 80.1 nM | > 30000 nM | –
COc1c(C(C)(C)C)cc(-c2cn3c(=O)n(-c4ccccc4)nc3c(N)n2)cc1C(C)(C)C | 108 nM | 142 nM | > 30000 nM | > 30000 nM | –
Nc1nc(-c2cc(O)c(O)c(O)c2)cn2c(=O)n(-c3ccccc3)nc12 | 176 nM | 94.5 nM | 5570 nM | 17300 nM | –
COc1cc(-c2cn3c(=O)n(-c4ccccc4)nc3c(N)n2)cc(OC)c1OC | 55 nM | 3.5 nM | 214 nM | > 30000 nM | –
NC(=O)COc1ccc(-c2cn3c(=O)n(-c4ccccc4)nc3c(N)n2)cc1 | 392 nM | 26 nM | 604 nM | > 30000 nM | –
COc1cc(O)ccc1-c1cn2c(=O)n(-c3ccccc3)nc2c(N)n1 | 29.7 nM | 16.8 nM | 11100 nM | > 30000 nM | –
NCCOc1ccc(-c2cn3c(=O)n(-c4ccccc4)nc3c(N)n2)cc1 | 289 nM | 14.9 nM | 2130 nM | > 30000 nM | –
CC(C)(C)c1cc(-c2cn3c(=O)n(-c4ccccc4)nc3c(N)n2)ccc1O | > 30000 nM | 8.5 nM | > 30000 nM | > 30000 nM | IC50 [5]: 179 nM; Activity [6]: 46.4%; Activity [7]: 28.6%; half-life [12]: ≥ 4 h; half-life [13]: 2.03 h
Nc1nc(-c2ccc(NC(=O)CCNC(=O)CCCCC3CCSS3)cc2)cn2c(=O)n(-c3ccccc3)nc12 (stereo unspecified) | 1360 nM | 36.4 nM | > 30000 nM | > 30000 nM | IC50 [5]: 296 nM; Activity [6]: 38.9%; Activity [7]: 18.3%; half-life [12]: ≥ 4 h; half-life [13]: 0.683 h
NCCC(=O)Nc1ccc(-c2cn3c(=O)n(-c4ccccc4)nc3c(N)n2)cc1 | 479 nM | 0.59 nM | 509 nM | 9660 nM | –
Nc1nc(-c2ccc(O)c(O)c2)cn2c(=O)n(-c3ccccc3)nc12 | 42.6 nM | 5.2 nM | 950 nM | > 30000 nM | –
